# Laboratory results as given in ChEMBL document CHEMBL1131193, “Selective tight binding inhibitors of trypanosomal glyceraldehyde-3-phosphate dehydrogenase via structure-based drug design” (J Med Chem, 1998).
# pIC50: −log10 of the molar value.
# Molecular target: not listed separately
# Experiment: Inhibitory activity was measured for Glyceraldehyde-3-phosphate dehydrogenase in Trypanosoma cruzi.
# Summary of the method: (§1)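 Recombinant glycosomal GAPDH of L. mexicana, T. cruzi or T. brucei; human enzyme from erythrocytes. NADH formation followed at 340 nm, 21 °C, in 0.1 M triethanolamine-HCl pH 7.6 with DTT, NaN3, MgSO4, EDTA, 10 mM K2HPO4, 0.8 mM glyceraldehyde-3-phosphate, 0.19 mM NAD+, 5% DMSO. Reaction started with enzyme. IC50 from 0–1 min initial rates at ≥5 inhibitor levels versus DMSO control.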
row,pIC50,SMILES
1,4.52,COc1cccc(C(=O)N[C@@H]2[C@H](O)[C@@H](CO)O[C@H]2n2cnc3c(NCc4ccccc4C)ncnc32)c1
2,3.80,COc1cccc(C(=O)N[C@@H]2[C@H](O)[C@@H](CO)O[C@H]2n2cnc3c(NCc4ccccc4)ncnc32)c1

# Molecular target: Glyceraldehyde-3-phosphate dehydrogenase (Homo sapiens, UniProt P04406)
# Experiment: Inhibitory activity was measured for Glyceraldehyde-3-phosphate dehydrogenase in human(erythrocytes); call rule not given here
# Type: cell-based
# Summary of the method: as §1
# Sequence of Glyceraldehyde-3-phosphate dehydrogenase (P04406 whole entry): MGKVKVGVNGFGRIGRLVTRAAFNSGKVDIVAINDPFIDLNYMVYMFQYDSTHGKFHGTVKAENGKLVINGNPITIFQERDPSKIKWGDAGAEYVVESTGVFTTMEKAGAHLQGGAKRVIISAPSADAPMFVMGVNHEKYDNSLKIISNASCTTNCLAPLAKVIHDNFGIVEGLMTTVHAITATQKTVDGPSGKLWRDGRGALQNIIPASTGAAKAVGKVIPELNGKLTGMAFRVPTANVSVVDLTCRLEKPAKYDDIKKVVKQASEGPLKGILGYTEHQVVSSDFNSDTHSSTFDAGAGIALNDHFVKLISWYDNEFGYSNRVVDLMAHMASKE
row,pIC50,SMILES
1,< 3.57,COc1cccc(C(=O)N[C@@H]2[C@H](O)[C@@H](CO)O[C@H]2n2cnc3c(NCc4ccccc4C)ncnc32)c1
2,< 3.28,COc1cccc(C(=O)N[C@@H]2[C@H](O)[C@@H](CO)O[C@H]2n2cnc3c(NCc4ccccc4)ncnc32)c1

# Test system: GAPDH (Leishmania mexicana)
# Experiment: Inhibitory activity was measured for Glyceraldehyde-3-phosphate dehydrogenase (up to 10 mM
row,IC50,SMILES
1,Not Active,CCCCCNc1ncnc2c1ncn2[C@@H]1O[C@H](CO)[C@@H](O)[C@H]1O
2,Not Active,CC(C)(C)Nc1ncnc2c1ncn2C1O[C@H](CO)[C@@H](O)[C@H]1O (some centres not stated)
3,Not Active,CCCC(C)Nc1ncnc2c1ncn2C1O[C@H](CO)[C@@H](O)[C@H]1O (some centres not stated)

# Molecular target: not listed separately
# Experiment: Inhibitory activity measured for Glyceraldehyde-3-phosphate dehydrogenase (GAPDH) in Leishmania. mexicana
# Summary of the method: as §1
row,SMILES,pIC50
1,OC[C@H]1O[C@@H](n2cnc3c(NC4CCCCCC4)ncnc32)[C@H](O)[C@@H]1O,2.74
2,Nc1ccc(CNc2ncnc3c2ncn3[C@@H]2O[C@H](CO)[C@@H](O)[C@H]2O)cc1,2.51
3,COc1cccc(C(=O)N[C@@H]2[C@H](O)[C@@H](CO)O[C@H]2n2cnc3c(N)ncnc32)c1,3.10
4,Nc1ncnc2c1ncn2[C@@H]1O[C@H](CO)[C@@H](O)[C@H]1NC(=O)c1cccc(O)c1,3.07
5,COc1cccc(C(=O)N[C@@H]2[C@H](O)[C@@H](CO)O[C@H]2n2cnc3c(NC(=O)C(C)C)ncnc32)c1,2.92
6,CC(CO)CCNc1ncnc2c1ncn2C1O[C@H](CO)[C@@H](O)[C@H]1O (some centres not stated),2.47
7,CCC(C)CNc1ncnc2c1ncn2C1O[C@H](CO)[C@@H](O)[C@H]1O (some centres not stated),< 2.27
8,Nc1ncnc2c1ncn2[C@@H]1O[C@H](CO)[C@@H](O)[C@H]1O [ADENOSINE],1.30
9,OC[C@H]1O[C@@H](n2cnc3c(NCc4ccccc4)ncnc32)[C@H](O)[C@@H]1O [N6-BENZYLADENOSINE],2.38
10,OC[C@H]1O[C@@H](n2cnc3c(NC4CCCC4)ncnc32)[C@H](O)[C@@H]1O [N6-CYCLOPENTYLADENOSINE],< 2.30
11,CC(C)=CCNc1ncnc2c1ncn2[C@@H]1O[C@H](CO)[C@@H](O)[C@H]1O [RIBOPRINE],< 2.30

# Other lines, results leading:
row,pIC50,SMILES
1,3.82,OC[C@H]1O[C@@H](n2cnc3c(NCc4cccc5ccccc45)ncnc32)[C@H](O)[C@@H]1O
2,3.60,Nc1ncnc2c1ncn2[C@@H]1O[C@H](CO)[C@@H](O)[C@H]1NC(=O)c1cc(O)c(O)c(O)c1
3,3.22,COc1cccc(C(=O)N[C@@H]2[C@H](O)[C@@H](CO)O[C@H]2n2cnc3c(N)ncnc32)c1O
4,3.30,COc1cc(C(=O)N[C@@H]2[C@H](O)[C@@H](CO)O[C@H]2n2cnc3c(N)ncnc32)ccc1O
5,5.40,COc1cccc(C(=O)N[C@@H]2[C@H](O)[C@@H](CO)O[C@H]2n2cnc3c(NCc4ccccc4C)ncnc32)c1
6,4.80,COc1cccc(C(=O)N[C@@H]2[C@H](O)[C@@H](CO)O[C@H]2n2cnc3c(NCc4ccccc4)ncnc32)c1
7,5.26,COc1cccc(C(=O)N[C@@H]2[C@H](O)[C@@H](CO)O[C@H]2n2cnc3c(NCc4cccc(C)c4C)ncnc32)c1
8,4.60,COc1cccc(C(=O)N[C@@H]2[C@H](O)[C@@H](CO)O[C@H]2n2cnc3c(NCc4cc(C)ccc4C)ncnc32)c1
9,3.19,Nc1ncnc2c1ncn2[C@@H]1O[C@H](CO)[C@@H](O)[C@H]1NC(=O)c1cc(O)cc(O)c1
10,4.60,COc1cccc(C(=O)N[C@@H]2[C@H](O)[C@@H](CO)O[C@H]2n2cnc3c(NCc4ccccc4OC)ncnc32)c1
11,3.44,OC[C@H]1O[C@@H](n2cnc3c(NC4CCCc5ccccc54)ncnc32)[C@H](O)[C@@H]1O (some centres not stated)
12,3.15,Cc1cccc(CNc2ncnc3c2ncn3[C@@H]2O[C@H](CO)[C@@H](O)[C@H]2O)c1
13,3.62,OC[C@H]1OC(n2cnc3c(NC(c4ccccc4)c4ccccc4)ncnc32)[C@H](O)[C@@H]1O (some centres not stated)
14,3.47,OCc1ccccc1Sc1ccccc1CNc1ncnc2c1ncn2C1O[C@H](CO)[C@@H](O)[C@H]1O (some centres not stated)
15,3.15,Cc1ccccc1CNc1ncnc2c1ncn2[C@@H]1O[C@H](CO)[C@@H](O)[C@H]1O [METRIFUDIL]

# Molecular target: not listed separately
# Experiment: Inhibitory activity was measured for Glyceraldehyde-3-phosphate dehydrogenase (GAPDH) in Leishmania. mexicana.
row,pIC50,SMILES
1,2.43,CC(C)CCNc1ncnc2c1ncn2[C@@H]1O[C@H](CO)[C@@H](O)[C@H]1O

# Molecular target: not listed separately
# Experiment: Inhibitory activity was measured for Glyceraldehyde-3-phosphate dehydrogenase in Trypanosoma brucei
# Summary of the method: as §1
row,pIC50,SMILES
1,4.52,COc1cccc(C(=O)N[C@@H]2[C@H](O)[C@@H](CO)O[C@H]2n2cnc3c(NCc4ccccc4C)ncnc32)c1
2,3.66,COc1cccc(C(=O)N[C@@H]2[C@H](O)[C@@H](CO)O[C@H]2n2cnc3c(NCc4ccccc4)ncnc32)c1

# Test system: GAPDH (Leishmania mexicana)
# Experiment: Inhibitory activity was measured for Glyceraldehyde-3-phosphate dehydrogenase (up to 10 mM
# Remark: another data set of the same source
row,IC50,SMILES
1,Not Active,CC(C)Nc1ncnc2c1ncn2[C@@H]1O[C@H](CO)[C@@H](O)[C@H]1O
